Yeast eIF2B: eIF2B (yeast) activity modulation | S. cerevisiae eIF2B-epsilon R284H, GCN4-lacZ luminescence | inhibition, % at 25 µM (by protocol) | 27,000 compounds, 0.91% hits | AID 688;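 active = mutant luminescence inhibited past about 50% while wild type luminescence and mutant growth stay under set limits, limit read from the data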
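System: Yeast eIF2B-epsilon R284H mutant carrying GCN4–beta-galactosidase fusion | Read-out basis: Percent inhibition, luminescence and growth | Compound: 25 µM single dose | Times: 16 h at 30 °C exposure | Measured by: Luminescence and A595 | Buffer or medium: YPD medium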
Yeast tox: Inhibitors of S. cerevisiae growth, toxicity. growth inhibition, % at 25 µM (by protocol). S. cerevisiae wild-type growth, A595 turbidity, 16 h. AID 685. 30,000 compounds, 0.3% hits;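 active = mutant and wild-type yeast strains alike exhibit over 30% growth inhibition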
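Schedule: 16 h growth with compound, 30 °C. System: yeast, wild-type or eIF2Bepsilon-R284H mutant. Doses: one dose, 25 µM compound[…]. Buffer or medium: YPD. Signal: turbidity measured as absorbance at 595 nm. Read-out basis: growth inhibition (%) versus cell controls and blanks.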
Each line names hits and unclear results; the compound was inactive in the other large screens; ! = not active in a repeat. Rows were chosen to be rich in hits. Some 1% of all compounds tested hit in one or more screens of this group.

O=c1[nH]c(NC2CCCCC2)nnc1Cc1ccccc1	none
C1CCC(OCCN2CCN(CCOC3CCCCC3)CC2)CC1	none
O=C(Nc1cc(Cl)ccc1O)C1CCCO1 (configuration not stated)	none (no result: Yeast tox)
O=C1c2ccccc2S(=O)(=O)N1CC1CC(c2ccccc2)=NO1 (configuration not stated)	Yeast tox 42.1
c1ccc(-n2ncc3c(N4CCN(c5ccccn5)CC4)nc(N4CCCCCC4)nc32)cc1	none
COC(=O)c1cc(O)c(OCc2ccccc2)c(O)c1	Yeast eIF2B 70
Fc1ccc(-c2cc3nc(-c4ccccc4)cc(N4CCN(CCN5CCOCC5)CC4)n3n2)cc1	Yeast tox 31
O=S(=O)(Nc1cccnc1)c1ccc(Cl)c(C(F)(F)F)c1	none (no result: Yeast eIF2B)
O=c1c2ccccc2c(C=NCCc2ccccc2)c(O)n1Cc1ccccc1	none
Cc1cc2c(cc1C)CSC(c1ccc3ccccc3c1O)SC2	none (no result: Yeast eIF2B)
COc1ccc(NS(=O)(=O)c2ccc3c(c2)Cc2ccccc2-3)cn1	none
Cc1ccc(NC2CC(=O)N(Cc3ccccc3)C2=O)cc1 (configuration not stated)	none (no result: Yeast eIF2B)
O=C(Nc1nc2ccccc2s1)C1CC(=O)N(c2ccc(Br)cc2)C1 (configuration not stated)	none (no result: Yeast eIF2B)
O=C(CCCCCn1c(=O)[nH]c2ccccc2c1=O)NCCCN1CCN(c2ccccc2F)CC1	none
COc1cccc(NC(=O)CN(c2ccc(C)cc2)S(=O)(=O)c2c(C)nn(C)c2C)c1	Yeast eIF2B 53
COc1ccc(-c2nn(CC(=O)N(C)C)c(=O)c3ccccc23)cc1	none
CCN(CC)c1ccc(/C=C2\C(=O)N(c3ccc([N+](=O)[O-])cc3)N=C2N2CCOCC2)cc1	none (no result: Yeast tox)
CCc1c(C)nc2cc(-c3cc(OC)cc(OC)c3)nn2c1N1CCN(CCN2CCOCC2)CC1	none (no result: Yeast eIF2B)
COc1cccc(CNC(=O)C(=O)NCC2CCCO2)c1 (configuration not stated)	none
CCCCN(C(=O)Cn1nnc2ccccc21)C(C(=O)NCCOC)c1ccccc1 (configuration not stated)	Yeast eIF2B 57
CCOC(=O)c1c(NC=O)sc2c1CCC2	none
Cc1nn(-c2ccccc2)c2c1C(c1c(C)[nH]c(C#N)c1C)C(C#N)=C(N)O2 (configuration not stated)	Yeast eIF2B 52.7
COC(=O)CSc1nnc([C@H](CC(C)C)NC(=O)OC(C)(C)C)o1	none
O=c1/c(=C/c2ccc(O)cc2)sc2n1CCCN=2	Yeast eIF2B 78.8
Cc1cc(C(=O)OCC(=O)NCCC(C)C)c2ccccc2n1	none (no result: Yeast eIF2B)
O=C(/C=C/c1ccccc1Cl)c1cccnc1	Yeast tox 48 (no result: Yeast eIF2B)
CC(C)(C)Nc1nc2nonc2nc1NC(C)(C)C	none (no result: Yeast eIF2B)
CCOC(=O)C1=C(C)NC(C)=C(C(=O)OCC)C1C(=O)OCC(=O)N1CCc2ccccc2C1	Yeast eIF2B 58.7
O=C(CNC1CCCCC1)N1CCc2ccccc2C1	none (no result: Yeast eIF2B)
CN1CCN(CCC(=O)Nc2ccc3c(c2)OCO3)CC1	Yeast eIF2B 56
O=C(Nc1nc(-c2ccc(S(=O)(=O)N3CCCC3)cc2)cs1)c1cccs1	none (no result: Yeast tox)
COc1ccc(Cl)cc1C(=O)Nc1ccc(S(=O)(=O)N2CCCC2)cc1	none
COc1ccc(C(=O)Nn2c(C)nnc2-n2nc(C)cc2C)cc1OC	Yeast eIF2B 56
CCOC(=O)c1c(NC(=O)COC)sc2c1CCCC2	Yeast eIF2B 65
Cc1nnc(NC2CCCCC2)[nH]c1=O	Yeast eIF2B 65
Cc1cc(NC(=O)COC(=O)c2cc(S(=O)(=O)N3CCOCC3)ccc2N2CCCCC2)no1	none (no result: Yeast eIF2B)
COc1ccc(OCCOC(=O)c2ccc(-n3cnnn3)cc2)cc1	none
COC(=O)C1=C(N)N(c2ccc(F)cc2)C2=C(C(=O)CCC2)C1c1ccc2c(c1)OCO2 (configuration not stated)	none
COc1ccc(N/N=C(/N=Nc2nc(C)cc(=O)[nH]2)c2ccccc2)cc1	none
COc1ccc(C(=O)OC(COc2ccccc2)Cn2ccnc2)cc1 (configuration not stated)	Yeast tox 68
CCCCNS(=O)(=O)c1cccc(S(=O)(=O)N2CCCC2)c1	Yeast eIF2B 53
COc1cc(OC)cc(-n2nc(C(=O)N3CC(C)CC(C)C3)c3ccccc3c2=O)c1 (configuration not stated)	none
COc1ccc(CCn2c(=S)[nH]c3cc(C(=O)NCc4ccco4)ccc3c2=O)cc1OC	none
COc1ccc(C2=NOC(CN3C(=O)c4ccccc4S3(=O)=O)C2)cc1 (configuration not stated)	none (no result: Yeast tox)
Cc1ccc(-c2nc3cc(C)ccc3o2)cc1	none
Cc1ccc2nc(-c3cccnc3)oc2c1	Yeast eIF2B 53.1

High-throughput results as filed in PubChem.
